Source: ChEMBL document CHEMBL3259603, “Antiprotozoal activity and DNA binding of N-substituted N-phenylbenzamide and 1,3-diphenylurea bisguanidines” (Eur J Med Chem, 2014)
Calls of active or inactive are those of the source. The rule behind the calls is not given here.

tested on: Trypanosoma brucei rhodesiense; experiment: Antimicrobial activity against trypomastigote stage of Trypanosoma brucei rhodesiense STIB900 infected in rat L6 cells after 96 hrs by Alamar Blue assay; format: functional, organism-based; settings: STIB900, L6, 96 h
In short: (§1)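 Alamar blue-based viability assays were run on bloodstream T. b. rhodesiense STIB900 and on rat skeletal myoblast L6 cells. Podophyllotoxin was the reference drug for L6.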

IC50 | Compound
3130 nM | N/C(=N\OCc1ccccc1)Nc1ccc(NC(=O)c2ccc(N/C(N)=N/OCc3ccccc3)cc2)cc1
11 nM | CC(C)/N=C(\N)Nc1ccc(NC(=O)c2ccc(N/C(N)=N/C(C)C)cc2)cc1.Cl
9 nM | CC/N=C(\N)Nc1ccc(NC(=O)c2ccc(N/C(N)=N/CC)cc2)cc1.Cl
4880 nM | N/C(=N\O)Nc1ccc(NC(=O)c2ccc(N/C(N)=N/O)cc2)cc1
177 nM | C/N=C(\N)Nc1ccc(NC(=O)c2ccc(N/C(N)=N/C)cc2)cc1.Cl
51400 nM | N/C(=N\OC1CCCCO1)Nc1ccc(NC(=O)c2ccc(N/C(N)=N/OC3CCCCO3)cc2)cc1 (configuration not stated)
264 nM | C/N=C(\N)Nc1ccc(NC(=O)Nc2ccc(N/C(N)=N/C)cc2)cc1.Cl
56000 nM | CO/N=C(\N)Nc1ccc(NC(=O)c2ccc(N/C(N)=N/OC)cc2)cc1

Compound | IC50
CC/N=C(\N)Nc1ccc(NC(=O)Nc2ccc(N/C(N)=N/CC)cc2)cc1.Cl | 90 nM
CC(C)/N=C(\N)Nc1ccc(NC(=O)Nc2ccc(N/C(N)=N/C(C)C)cc2)cc1.Cl | 49 nM

tested on: not listed separately; experiment: Selectivity index, ratio of CC50 for rat L6 cells to IC50 for Trypanosoma brucei rhodesiense; format: functional; settings: not given
In short: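 Selectivity index was calculated as L6 CC₅₀ divided by the T. b. rhodesiense IC₅₀, both from the Alamar blue assays.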

Compound | Ratio CC50/IC50
CC(C)/N=C(\N)Nc1ccc(NC(=O)c2ccc(N/C(N)=N/C(C)C)cc2)cc1.Cl | 9364
CC/N=C(\N)Nc1ccc(NC(=O)c2ccc(N/C(N)=N/CC)cc2)cc1.Cl | 13111
C/N=C(\N)Nc1ccc(NC(=O)c2ccc(N/C(N)=N/C)cc2)cc1.Cl | 977
CC/N=C(\N)Nc1ccc(NC(=O)Nc2ccc(N/C(N)=N/CC)cc2)cc1.Cl | 1289
CC(C)/N=C(\N)Nc1ccc(NC(=O)Nc2ccc(N/C(N)=N/C(C)C)cc2)cc1.Cl | 2571
Nc1nc(N)nc(Nc2ccc([As]3SCC(CO)S3)cc2)n1 (configuration not stated) [MELARSOPROL] | >1000
C/N=C(\N)Nc1ccc(NC(=O)Nc2ccc(N/C(N)=N/C)cc2)cc1.Cl | 670

tested on: Plasmodium falciparum; experiment: Antimicrobial activity against intraerythrocytic stage of Plasmodium falciparum NF54 infected in human erythrocytes by [3H]hypoxanthine incorporation assay; format: functional, organism-based; settings: not given
In short: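 Erythrocytic P. falciparum NF54 (chloroquine-sensitive) was tested with a [³H]hypoxanthine incorporation read-out.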

IC50 | Compound
2830 nM | N/C(=N\OCc1ccccc1)Nc1ccc(NC(=O)c2ccc(N/C(N)=N/OCc3ccccc3)cc2)cc1
446 nM | CC(C)/N=C(\N)Nc1ccc(NC(=O)c2ccc(N/C(N)=N/C(C)C)cc2)cc1.Cl
232 nM | CC/N=C(\N)Nc1ccc(NC(=O)c2ccc(N/C(N)=N/CC)cc2)cc1.Cl
3580 nM | N/C(=N\O)Nc1ccc(NC(=O)c2ccc(N/C(N)=N/O)cc2)cc1
1020 nM | C/N=C(\N)Nc1ccc(NC(=O)c2ccc(N/C(N)=N/C)cc2)cc1.Cl
42600 nM | N/C(=N\OC1CCCCO1)Nc1ccc(NC(=O)c2ccc(N/C(N)=N/OC3CCCCO3)cc2)cc1 (configuration not stated)
192 nM | C/N=C(\N)Nc1ccc(NC(=O)Nc2ccc(N/C(N)=N/C)cc2)cc1.Cl
7490 nM | CO/N=C(\N)Nc1ccc(NC(=O)c2ccc(N/C(N)=N/OC)cc2)cc1

Compound | IC50
CC/N=C(\N)Nc1ccc(NC(=O)Nc2ccc(N/C(N)=N/CC)cc2)cc1.Cl | 397 nM
CC(C)/N=C(\N)Nc1ccc(NC(=O)Nc2ccc(N/C(N)=N/C(C)C)cc2)cc1.Cl | 437 nM

tested on: not listed separately; experiment: Cytotoxicity against rat L6 cells; format: cell-based; settings: not given; in short: as §1

Compound | CC50
N/C(=N\OCc1ccccc1)Nc1ccc(NC(=O)c2ccc(N/C(N)=N/OCc3ccccc3)cc2)cc1 | 6.6 µM
CC(C)/N=C(\N)Nc1ccc(NC(=O)c2ccc(N/C(N)=N/C(C)C)cc2)cc1.Cl | 103 µM
CC/N=C(\N)Nc1ccc(NC(=O)c2ccc(N/C(N)=N/CC)cc2)cc1.Cl | 118 µM
N/C(=N\O)Nc1ccc(NC(=O)c2ccc(N/C(N)=N/O)cc2)cc1 | 100 µM
C/N=C(\N)Nc1ccc(NC(=O)c2ccc(N/C(N)=N/C)cc2)cc1.Cl | 173 µM
CC/N=C(\N)Nc1ccc(NC(=O)Nc2ccc(N/C(N)=N/CC)cc2)cc1.Cl | 116 µM
N/C(=N\OC1CCCCO1)Nc1ccc(NC(=O)c2ccc(N/C(N)=N/OC3CCCCO3)cc2)cc1 (configuration not stated) | 160 µM
CC(C)/N=C(\N)Nc1ccc(NC(=O)Nc2ccc(N/C(N)=N/C(C)C)cc2)cc1.Cl | 126 µM
C/N=C(\N)Nc1ccc(NC(=O)Nc2ccc(N/C(N)=N/C)cc2)cc1.Cl | 177 µM
CO/N=C(\N)Nc1ccc(NC(=O)c2ccc(N/C(N)=N/OC)cc2)cc1 | 141 µM

tested on: Trypanosoma brucei rhodesiense; experiment: Antimicrobial activity against bloodstream form of Trypanosoma brucei rhodesiense STIB900 infected in acute HAT NMRI mouse model assessed as mean day of relapse at 5 mg/kg, ip administered for 4 days; format: functional; settings: route intraperitoneal

Compound | Time
N=C(N)Nc1ccc(NC(=O)c2ccc(NC(=N)N)cc2)cc1 | >60 days

tested on: Trypanosoma brucei rhodesiense; experiment: Antimicrobial activity against bloodstream form of Trypanosoma brucei rhodesiense STIB900 infected in acute HAT NMRI mouse model assessed as mean day of relapse at 50 mg/kg, po administered for 4 days; format: functional; settings: not given

Compound | Time
N=C(N)Nc1ccc(NC(=O)c2ccc(NC(=N)N)cc2)cc1 | >60 days

tested on: Trypanosoma brucei rhodesiense; experiment: Antimicrobial activity against bloodstream form of Trypanosoma brucei rhodesiense STIB900 infected in acute HAT NMRI mouse model assessed as mean day of relapse at 20 mg/kg, ip administered for 4 days; format: functional; settings: route intraperitoneal
In short: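 Acute-stage mouse model infected with T. b. rhodesiense STIB900, in groups of four mice. Compound was formulated in 100% DMSO and diluted 10-fold in distilled water. It was given on four consecutive days from day 3 post-infection at 0.1 mL/10 g. Three infected mice were left untreated. Parasitaemia was checked in tail-blood smears up to day 60; relapse-free mice were counted as cured. Mean relapse day is the post-infection day of relapse.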

Compound | Time
CC(C)/N=C(\N)Nc1ccc(NC(=O)c2ccc(N/C(N)=N/C(C)C)cc2)cc1.Cl | >60 days
CC/N=C(\N)Nc1ccc(NC(=O)c2ccc(N/C(N)=N/CC)cc2)cc1.Cl | >60 days
CC/N=C(\N)Nc1ccc(NC(=O)Nc2ccc(N/C(N)=N/CC)cc2)cc1.Cl | 18.3 days
CC(C)/N=C(\N)Nc1ccc(NC(=O)Nc2ccc(N/C(N)=N/C(C)C)cc2)cc1.Cl | 10 days

tested on: Mus musculus; experiment: Acute toxicity in NMRI mouse infected with bloodstream form of Trypanosoma brucei rhodesiense STIB900 at 20 mg/kg, ip administered for 4 days; format: organism-based; design: dose 20 mg/kg, route intraperitoneal; settings: in vivo, 96 h

Compound | Activity
CC/N=C(\N)Nc1ccc(NC(=O)Nc2ccc(N/C(N)=N/CC)cc2)cc1.Cl | Toxic
CC(C)/N=C(\N)Nc1ccc(NC(=O)Nc2ccc(N/C(N)=N/C(C)C)cc2)cc1.Cl | Toxic

tested on: Trypanosoma brucei; experiment: Antimicrobial activity against Trypanosoma brucei GVR35 infected in NMRI mouse late stage model at 20 mg/kg, ip administered for 5 days; format: functional, organism-based; design: dose 20 mg/kg; settings: not given

Compound | Activity
N=C(N)Nc1ccc(NC(=O)c2ccc(NC(=N)N)cc2)cc1 | inactive

tested on: not listed separately; experiment: Binding affinity to 5'-biotin-CGAATTCGTCTCCGAATTCG-3' hairpin DNA (unknown origin) after 5 mins by SPR analysis; settings: not given
In short: (§2)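 SPR at 25 °C in MES buffer (10 mM MES, 1 mM EDTA, 100 mM NaCl, 0.005% P20, pH 6.25). Biotinylated hairpins were captured on streptavidin chips to about 400 RU, with a blank reference flow cell. A compound dilution series (from 5 mM stocks) was injected at 20 µL/min with 5 min association and 5 min dissociation. Surfaces were regenerated with 200 mM NaCl/10 mM NaOH. Equilibrium constants came from fits to a one- or two-site model.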

K | Compound
9.8 ×10⁵ /M | CC(C)/N=C(\N)Nc1ccc(NC(=O)c2ccc(N/C(N)=N/C(C)C)cc2)cc1.Cl
8.1 ×10⁵ /M | CC/N=C(\N)Nc1ccc(NC(=O)c2ccc(N/C(N)=N/CC)cc2)cc1.Cl

Compound | K
CC/N=C(\N)Nc1ccc(NC(=O)Nc2ccc(N/C(N)=N/CC)cc2)cc1.Cl | 0.19 ×10⁵ /M

tested on: not listed separately; experiment: Binding affinity to 5'-biotin-CATATATATCCCCATATATATG-3' hairpin DNA (unknown origin) after 5 mins by SPR analysis; settings: not given; in short: as §2

K | Compound
4 ×10⁵ /M | CC(C)/N=C(\N)Nc1ccc(NC(=O)c2ccc(N/C(N)=N/C(C)C)cc2)cc1.Cl
5.2 ×10⁵ /M | CC/N=C(\N)Nc1ccc(NC(=O)c2ccc(N/C(N)=N/CC)cc2)cc1.Cl

Compound | K
CC/N=C(\N)Nc1ccc(NC(=O)Nc2ccc(N/C(N)=N/CC)cc2)cc1.Cl | 0.15 ×10⁵ /M

tested on: not listed separately; experiment: Binding affinity to 5'-biotin-CGCGCGCGTTTTCGCGCGCG-3' hairpin DNA (unknown origin) hairpin DNA after 5 mins by SPR analysis; settings: not given; in short: as §2

K | Compound
< 1 ×10⁵ /M | CC(C)/N=C(\N)Nc1ccc(NC(=O)c2ccc(N/C(N)=N/C(C)C)cc2)cc1.Cl
< 1 ×10⁵ /M | CC/N=C(\N)Nc1ccc(NC(=O)c2ccc(N/C(N)=N/CC)cc2)cc1.Cl

tested on: not listed separately; experiment: Selectivity index, ratio of CC50 for rat L6 cells to IC50 for Plasmodium falciparum NF54; settings: not given

Compound | Ratio CC50/IC50
CC(C)/N=C(\N)Nc1ccc(NC(=O)c2ccc(N/C(N)=N/C(C)C)cc2)cc1.Cl | 231
CC/N=C(\N)Nc1ccc(NC(=O)c2ccc(N/C(N)=N/CC)cc2)cc1.Cl | 509
C/N=C(\N)Nc1ccc(NC(=O)c2ccc(N/C(N)=N/C)cc2)cc1.Cl | 169
CC/N=C(\N)Nc1ccc(NC(=O)Nc2ccc(N/C(N)=N/CC)cc2)cc1.Cl | 292
CC(C)/N=C(\N)Nc1ccc(NC(=O)Nc2ccc(N/C(N)=N/C(C)C)cc2)cc1.Cl | 288
C/N=C(\N)Nc1ccc(NC(=O)Nc2ccc(N/C(N)=N/C)cc2)cc1.Cl | 922

tested on: not listed separately; experiment: Selectivity ratio of K for 5'-biotin-CGAATTCGTCTCCGAATTCG-3' hairpin DNA (unknown origin) to K for 5'-biotin-CATATATATCCCCATATATATG-3' hairpin DNA (unknown origin); settings: not given

Selectivity ratio | Compound
2.5 | CC(C)/N=C(\N)Nc1ccc(NC(=O)c2ccc(N/C(N)=N/C(C)C)cc2)cc1.Cl
1.5 | CC/N=C(\N)Nc1ccc(NC(=O)c2ccc(N/C(N)=N/CC)cc2)cc1.Cl
